Active and inactive are the calls of the source. The rule behind the calls is not given here.
Assays:
[1] = test system: Aspergillus fumigatus; experiment: Antifungal activity against Aspergillus fumigatus hyphae assessed as hyphal damage at 0.1 ug/ml after 6 hrs by XTT assay; type: functional
Method in brief: (§1)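 A. fumigatus AF 4215 hyphae grown 16 h at 37°C in yeast nitrogen base with 2% glucose, then medium changed to RPMI 1640 + 10% heat-inactivated FCS. PMA-induced THP-1 cells added at E:T 10:1, VRC at 0.1 μg/ml, or both, 6 h at 37°C, 5% CO2. THP-1 lysed with water. XTT 0.25 mg/ml plus coenzyme Q0 40 μg/ml, 1 h. OD 450/690 nm; damage = (1 − X/C)×100 against hyphae-only wells; duplicates.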

[2] = test system: THP-1; experiment: Effect on CCL11 gene expression in THP1 cells treated with Aspergillus fumigatus hyphae after 6 hrs by cDNA array hybridization relative to control; type: functional, Homo sapiens
Method in brief: (§2)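 THP-1 cells primed with 10 ng/ml PMA for 6 h, rested 22 h, then exposed 6 h at 37°C to sonicated, nonviable AF 4215 hyphal fragments (E:T 10:1) with or without 0.1 μg/ml VRC. Total RNA (4 μg) reverse-transcribed to biotin-labelled cDNA and hybridised to a 96-gene inflammatory cytokine/receptor nylon array. Chemiluminescent read-out normalised to GAPDH; fold change against untreated cells; >2.5-fold counted significant; three independent arrays.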

[3] = test system: THP-1; experiment: Effect on CCL2 gene expression in THP1 cells treated with Aspergillus fumigatus hyphae by RT-PCR; type: functional, Homo sapiens
Method in brief: (§3)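 THP-1 cells PMA-primed and exposed to hyphal fragments (E:T 10:1) with or without 0.1 μg/ml VRC. One-step RT-PCR on 0.5 μg total RNA with M-MuLV: 48°C 30 min, then 30 cycles of 94°C 15 s, 53°C 30 s, 72°C 1 min. Products run on 1.5% agarose and quantified by densitometry after normalisation to an internal control; three independent experiments.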

[4] = test system: THP-1; experiment: Effect on IL11 gene expression in THP1 cells treated with Aspergillus fumigatus hyphae after 6 hrs by cDNA array hybridization; type: functional, Homo sapiens; method in brief: as §2
[5] = test system: CCL16 (Homo sapiens); experiment: Effect on CCL16 gene expression in THP1 cells treated with Aspergillus fumigatus hyphae after 6 hrs by cDNA array hybridization relative to control
[6] = test system: THP-1; experiment: Effect on CCL4 gene expression in THP1 cells treated with Aspergillus fumigatus hyphae by RT-PCR; type: functional, Homo sapiens; method in brief: as §3
[7] = test system: THP-1; experiment: Increase in IL1-beta production in THP1 cells stimulated with Aspergillus fumigatus hyphae at 0.1 ug/ml after 6 hrs; type: functional, cell-based; settings: Homo sapiens
Method in brief: (§4)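 PMA-primed THP-1 cells (1 × 10^6/ml) incubated 6 h at 37°C with hyphal fragments (E:T 10:1) with or without 0.1 μg/ml VRC. Supernatant IL-1β, TNF-α, IL-12, MCP-1 and MIP-1β measured by sandwich ELISA in duplicate at 450/540 nm. Five independent experiments, means ± SEM; ANOVA with Dunnett's test against untreated cells.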

[8] = test system: THP-1; experiment: Increase in TNFalpha production in THP1 cells stimulated with Aspergillus fumigatus hyphae at 0.1 ug/ml after 6 hrs; type: functional, cell-based; settings: Homo sapiens; method in brief: as §4
[9] = test system: THP-1; experiment: Effect on IL12B gene expression in THP1 cells treated with Aspergillus fumigatus hyphae after 6 hrs by cDNA array hybridization; type: functional, Homo sapiens; method in brief: as §2
[10] = test system: THP-1; experiment: Effect on TNFA gene expression in THP1 cells treated with Aspergillus fumigatus hyphae by RT-PCR; type: functional, Homo sapiens; method in brief: as §3
[11] = test system: THP-1; experiment: Effect on CCL7 gene expression in THP1 cells treated with Aspergillus fumigatus hyphae after 6 hrs by cDNA array hybridization relative to control; type: functional, Homo sapiens; method in brief: as §2
[12] = test system: THP-1; experiment: Effect on IL1R1 gene expression in THP1 cells treated with Aspergillus fumigatus hyphae after 6 hrs by cDNA array hybridization; type: functional, Homo sapiens; method in brief: as §2
[13] = test system: THP-1; experiment: Effect on CCL20 gene expression in THP1 cells treated with Aspergillus fumigatus hyphae after 6 hrs by cDNA array hybridization relative to control; type: functional, Homo sapiens; method in brief: as §2
[14] = test system: THP-1; experiment: Effect on TGFB1 gene expression in THP1 cells treated with Aspergillus fumigatus hyphae after 6 hrs by cDNA array hybridization; type: functional, Homo sapiens; method in brief: as §2
[15] = test system: THP-1; experiment: Decrease in MCP1 production in THP1 cells stimulated with Aspergillus fumigatus hyphae at 0.1 ug/ml after 6 hrs; type: functional, cell-based; settings: Homo sapiens; method in brief: as §4
[16] = test system: THP-1; experiment: Effect on CCL3 gene expression in THP1 cells treated with Aspergillus fumigatus hyphae after 6 hrs by cDNA array hybridization relative to control; type: functional, Homo sapiens; method in brief: as §2
[17] = test system: THP-1; experiment: Effect on CXCL13 gene expression in THP1 cells treated with Aspergillus fumigatus hyphae after 6 hrs by cDNA array hybridization relative to control; type: functional, Homo sapiens; method in brief: as §2
[18] = test system: THP-1; experiment: Effect on CCL4 gene expression in THP1 cells treated with Aspergillus fumigatus hyphae after 6 hrs by cDNA array hybridization relative to control; type: functional, Homo sapiens; method in brief: as §2
[19] = test system: Aspergillus fumigatus; experiment: Antifungal activity against Aspergillus fumigatus hyphae incubated with THP1 cells assessed as hyphal damage at 0.1 ug/ml after 6 hrs by XTT assay; type: functional, THP-1; method in brief: as §1
[20] = test system: THP-1; experiment: Effect on CXCL6 gene expression in THP1 cells treated with Aspergillus fumigatus hyphae after 6 hrs by cDNA array hybridization relative to control; type: functional, Homo sapiens; method in brief: as §2
[21] = test system: THP-1; experiment: Effect on CCL2 gene expression in THP1 cells treated with Aspergillus fumigatus hyphae after 6 hrs by cDNA array hybridization relative to control; type: functional, Homo sapiens; method in brief: as §2
[22] = test system: THP-1; experiment: Effect on CCL15 gene expression in THP1 cells treated with Aspergillus fumigatus hyphae after 6 hrs by cDNA array hybridization relative to control; type: functional, Homo sapiens; method in brief: as §2
[23] = test system: THP-1; experiment: Effect on IL12A gene expression in THP1 cells treated with Aspergillus fumigatus hyphae after 6 hrs by cDNA array hybridization; type: functional, Homo sapiens; method in brief: as §2
[24] = test system: THP-1; experiment: Increase in IL12 production in THP1 cells stimulated with Aspergillus fumigatus hyphae at 0.1 ug/ml after 6 hrs; type: functional, cell-based; settings: Homo sapiens; method in brief: as §4
[25] = test system: THP-1; experiment: Effect on IL16 gene expression in THP1 cells treated with Aspergillus fumigatus hyphae after 6 hrs by cDNA array hybridization; type: functional, Homo sapiens; method in brief: as §2
[26] = test system: THP-1; experiment: Effect on CCL21 gene expression in THP1 cells treated with Aspergillus fumigatus hyphae after 6 hrs by cDNA array hybridization relative to control; type: functional, Homo sapiens; method in brief: as §2
[27] = test system: THP-1; experiment: Decrease in MIP1-beta production in THP1 cells stimulated with Aspergillus fumigatus hyphae at 0.1 ug/ml after 6 hrs; type: functional, cell-based; settings: Homo sapiens; method in brief: as §4
[28] = test system: THP-1; experiment: Effect on IFN-gamma gene expression in THP1 cells treated with Aspergillus fumigatus hyphae after 6 hrs by cDNA array hybridization; type: functional, Homo sapiens; method in brief: as §2
[29] = test system: THP-1; experiment: Effect on CCL5 gene expression in THP1 cells treated with Aspergillus fumigatus hyphae after 6 hrs by cDNA array hybridization relative to control; type: functional, Homo sapiens; method in brief: as §2
[30] = test system: THP-1; experiment: Effect on TNFA gene expression in THP1 cells treated with Aspergillus fumigatus hyphae after 6 hrs by cDNA array hybridization; type: functional, Homo sapiens; method in brief: as §2

## C[C@@H](c1ncncc1F)[C@](O)(Cn1cncn1)c1ccc(F)cc1F [VORICONAZOLE]
[1]
  Activity: 26.77%
[2]
  Fold change: 2.5
[3]
  Fold change: -3
[4]
  Fold change: 6.4
[5]
  Fold change: 0.04
[6]
  Fold change: 4
[7]
  Activity: Active
[8]
  Activity: Active
[9]
  Fold change: -6
[10]
  Fold change: 2.6
[11]
  Fold change: 11.3
[12]
  Fold change: 6.3
[13]
  Fold change: -2.5
[14]
  Fold change: 5.9
[15]
  Activity: Active
[16]
  Fold change: 19.3
[17]
  Fold change: 7
[18]
  Fold change: 5.2
[19]
  Activity: 42.11%
[20]
  Fold change: 3.5
[21]
  Fold change: -2.4
[22]
  Fold change: 10.1
[23]
  Fold change: -3.3
[24]
  Activity: Active
[25]
  Fold change: -7.7
[26]
  Fold change: -2.6
[27]
  Activity: Active
[28]
  Fold change: 3.3
[29]
  Fold change: 17.7
[30]
  Fold change: 3.1
